Only some compounds are listed: those with a hit (about 0.98% of all), similar ones and a draw of the others.
Rtt109 HAT inh = inhibitors of Candida albicans Rtt109/Vps75 histone acetyltransferase; actives 0.16% (n = 330,000); inhibition, % at 34.9 µM; purified Rtt109/Vps75, ThioGlo CoA-SH fluorescence, 4 h; AID 540336;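 active means inhibition of at least 50% in every replicate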
Target sequence (Q5AAJ8 whole entry, looked up): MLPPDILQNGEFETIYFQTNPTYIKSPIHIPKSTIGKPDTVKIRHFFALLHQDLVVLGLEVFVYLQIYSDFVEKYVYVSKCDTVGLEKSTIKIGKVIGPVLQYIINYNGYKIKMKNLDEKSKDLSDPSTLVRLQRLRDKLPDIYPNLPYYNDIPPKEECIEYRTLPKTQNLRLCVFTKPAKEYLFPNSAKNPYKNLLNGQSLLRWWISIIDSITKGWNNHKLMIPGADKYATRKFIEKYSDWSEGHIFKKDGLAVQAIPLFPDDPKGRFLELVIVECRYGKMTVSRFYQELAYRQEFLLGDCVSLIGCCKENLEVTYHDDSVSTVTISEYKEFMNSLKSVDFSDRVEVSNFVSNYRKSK
S100A4 inh HTS = inhibitors of human S100A4 binding to myosin IIA peptide | S100A4/TAMRA-MyoIIA peptide fluorescence polarization | P26447 | actives 0.14% (n = 360,000) | inhibition, % at 10.7 µM;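 active means mean inhibition of at least 70% across replicates, with every replicate also reaching that level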
Target sequence (P26447 whole entry, looked up): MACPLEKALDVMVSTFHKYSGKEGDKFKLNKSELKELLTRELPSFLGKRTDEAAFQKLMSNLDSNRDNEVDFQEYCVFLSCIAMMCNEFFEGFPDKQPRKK
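assay system = human S100A4 monomer with TAMRA-labelled myosin IIA peptide | also added = labelled myosin peptide probe, 5 nM | incubation = 5 min between mix addition and reading | control set = DMSO and TFP controls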
PGC1a acetyl inh = PGC1a acetylation modulation, inhibitor mode. inhibition, % at 15.6 µM. actives 0.17% (n = 350,000). AID 651687. U2OS PGC1a acetylation, AlphaScreen anti-acetyl-lysine; with virally co-expressed GCN5 acetyltransferase;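 active means every replicate shows inhibition of at least 40%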;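 further: 0% = neutral control wells and 100% = positive control wells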
ERAP1 inh = blocks human ERAP1 aminopeptidase activity; recombinant ERAP1, Leu-AMC fluorescence, 60 min; inhibition, % at 10.7 µM; actives 0.15% (n = 340,000); AID 652197;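 active means mean replicate inhibition of at least 30%, or all replicates individually reaching that 30% level; inactive means mean below 30% and not every replicate reaching it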;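 further: 0% = neutral control wells and 100% = L-leucinethiol positive control wells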
Statin myotox sup = suppression of simvastatin myotoxicity; actives 0.78% (n = 330,000); rescue of ATP level, % at 7.49 µM; C2C12 myotubes + simvastatin, ATP luminescence, 48 h; scaled: DMSO 0, geranylgeraniol control 100;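 active means mean ATP rescue above about 67%, or every replicate alone reaching that limit, limit read from the data, passing the limit was not always enough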;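 further: myotubes were challenged with 10 µM simvastatin during compound exposure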
* marks the source's active call; other numbers are inactive results.

What do the screens show for `CCOC(=O)N1CCC(NC(=O)c2cc(C)c3c(C)nn(-c4ccccc4)c3n2)CC1`?
Rtt109 HAT inh: -9; PGC1a acetyl inh: -22; Statin myotox sup: 118*

How did O=C(O)c1cc(Nc2cc(Cl)c3nonc3c2[N+](=O)[O-])ccc1O do in these assays?
Rtt109 HAT inh: 1; S100A4 inh HTS: 3; PGC1a acetyl inh: 17; ERAP1 inh: 36*; Statin myotox sup: 1

What do the screens show for `COc1ccc2c3c(n(C)c2c1)[C@H](CO)N(C(C)=O)CC31CCN(C(=O)C2CC2)CC1`?
S100A4 inh HTS: 2; ERAP1 inh: -3

Results for COc1ccc(NC(=O)CN2c3cccc4cccc(c34)S2(=O)=O)cc1 ?
Rtt109 HAT inh: -2; PGC1a acetyl inh: -2; Statin myotox sup: 99*

How did COc1ccc(C(=O)N2CCC(C(=O)Nc3ccc4c(c3)OCCO4)CC2)cc1 do in these assays?
Rtt109 HAT inh: 1; PGC1a acetyl inh: 7; Statin myotox sup: 86*

How did CN1CCN(Cc2c(O)ccc3cc(Br)ccc23)CC1 do in these assays?
S100A4 inh HTS: 2; ERAP1 inh: -1

Results for COc1ccc(NC(=O)c2sc3cc(C(F)(F)F)cnc3c2-c2cccs2)cc1 ?
Rtt109 HAT inh: -4; PGC1a acetyl inh: -6; Statin myotox sup: -18

What do the screens show for `CO[C@@H]1CN(C)C(=O)c2cc(NC(=O)Nc3c(C)noc3C)ccc2OC[C@@H](C)N(CC2CC2)C[C@H]1C`?
S100A4 inh HTS: 7; PGC1a acetyl inh: 7; Statin myotox sup: -1

Results for C[C@H](CO)N1C[C@H](C)[C@@H](CN(C)C)Oc2c(NC(=O)Nc3ccc4c(c3)OCO4)cccc2C1=O ?
S100A4 inh HTS: -11; PGC1a acetyl inh: 3; ERAP1 inh: 1; Statin myotox sup: -11

How did CC1=[N+](C)c2ccc3ccccc3c2C1(C)C do in these assays?
S100A4 inh HTS: 145*; ERAP1 inh: 3

Results for COCC(=O)N(C)C[C@H]1Oc2cc(C#CCN(C)C)ccc2S(=O)(=O)N([C@@H](C)CO)C[C@H]1C ?
S100A4 inh HTS: 112*; PGC1a acetyl inh: 1; ERAP1 inh: -5; Statin myotox sup: 2

Results for O=C(C1CCCC1)N1CC2(C1)[C@@H](c1ccccc1)[C@H](CO)N2C(=O)CC1CC1 ?
S100A4 inh HTS: 4; ERAP1 inh: 0

How did CNC[C@H]1OCCCC[C@H](C)Oc2ccc(NC(=O)C3CCCCC3)cc2C(=O)N([C@@H](C)CO)C[C@@H]1C do in these assays?
S100A4 inh HTS: -17; PGC1a acetyl inh: -7; ERAP1 inh: 0; Statin myotox sup: -53

How did O=S(=O)(c1ccc(C2CCCCC2)cc1)N1CCN(c2ncccn2)CC1 do in these assays?
Rtt109 HAT inh: 1; S100A4 inh HTS: -8; PGC1a acetyl inh: -3; ERAP1 inh: -1; Statin myotox sup: -14

Results for Cc1cc(C)cc(OCC(=O)NNC(=O)c2cc3ccccc3o2)c1 ?
Rtt109 HAT inh: -2; S100A4 inh HTS: -1; PGC1a acetyl inh: 2; ERAP1 inh: -9; Statin myotox sup: 3

What do the screens show for `CCOc1ccc(C(=O)Cc2ccc3oc(C(=O)O)cc3c2)c(O)c1`?
Rtt109 HAT inh: 15; PGC1a acetyl inh: 17; Statin myotox sup: 2

How did Cc1ccc(C(C(=O)NC2CCCC2)N(C(=O)Cc2cccs2)c2ccc3c(c2)OCCO3)cc1 (stereo not drawn) do in these assays?
Rtt109 HAT inh: -1; S100A4 inh HTS: -4; PGC1a acetyl inh: -20; ERAP1 inh: -9; Statin myotox sup: 106*

What do the screens show for `O=C(NC1CCCN(Cc2ccc(Cl)cc2)C1)c1ccccc1C(F)(F)F` (stereo not drawn)?
Rtt109 HAT inh: 4; S100A4 inh HTS: 1; PGC1a acetyl inh: 47*; ERAP1 inh: -1; Statin myotox sup: -11

How did c1ccc(-c2csc3nnc(SCc4ccc5c(c4)OCCO5)n23)cc1 do in these assays?
Rtt109 HAT inh: 1; PGC1a acetyl inh: -13; Statin myotox sup: 157*

How did Cc1nc2cc(NC(=O)C3COc4ccccc4O3)ccc2s1 (stereo not drawn) do in these assays?
Rtt109 HAT inh: -2; S100A4 inh HTS: -1; PGC1a acetyl inh: -2; ERAP1 inh: 90*; Statin myotox sup: -3

Results for O=S(=O)(Nc1ccc(-c2nnc(SCc3ccc(Cl)cc3)o2)cc1)c1ccccc1 ?
Rtt109 HAT inh: 57*

Screens as filed in PubChem BioAssay.
